Experimental data reported in ChEMBL document CHEMBL3872252, “New bithiazolyl hydrazones: Novel synthesis, characterization and antitubercular evaluation” (Bioorg Med Chem Lett, 2017).
≈ marks a conversion by molar mass, not a printed value.

Assays:
[1] = Antitubercular activity against Mycobacterium tuberculosis H37Ra ATCC 25177 dormant stage infected in human THP1 cells measured on day 12 by nitrate reductase assay; assay type: functional, THP-1; conditions: ATCC 25177, 288 h
[2] = Antitubercular activity against Mycobacterium tuberculosis H37Ra ATCC 25177 active stage infected in human THP1 cells measured on day 8 by nitrate reductase assay; assay type: functional, THP-1; conditions: ATCC 25177, 192 h
[3] = Antitubercular activity against Mycobacterium tuberculosis H37Ra ATCC 25177 active stage measured on day 8 by XTT reduction menadione based two-fold dilution assay; assay type: functional; conditions: ATCC 25177, 192 h
In short: (§1)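 M. tuberculosis H37Ra ATCC 25177 was exposed to 0.7–100 μg/mL in two-fold steps (0.7, 1.5, 3.1 … 100). Active stage was read after 8 days and dormant stage after 12 days of incubation. Inhibition was read by XTT reduction menadione assay (XRMA), absorbance 470 nm. MIC90 is the concentration giving ≥90% inhibition (µg/mL).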

[4] = Antitubercular activity against Mycobacterium tuberculosis H37Ra ATCC 25177 dormant stage measured on day 12 by XTT reduction menadione based two-fold dilution assay; assay type: functional; conditions: ATCC 25177, 288 h; in short: as §1
[5] = Antitubercular activity against Mycobacterium bovis BCG ATCC 35743 active stage measured on day 8 by nitrate reductase based two-fold dilution assay; assay type: functional, Mycobacterium bovis BCG str. ATCC 35743; conditions: Mycobacterium tuberculosis variant bovis BCG, ATCC 35743, 192 h
[6] = Antitubercular activity against Mycobacterium bovis BCG ATCC 35743 dormant stage measured on day 12 by nitrate reductase based two-fold dilution assay; assay type: functional, Mycobacterium bovis BCG str. ATCC 35743; conditions: Mycobacterium tuberculosis variant bovis BCG, ATCC 35743, 288 h
[7] = Cytotoxicity against human THP1 cells by MTT assay; assay type: toxicity, cell-based, THP-1; conditions: for GI50: THP1 cells; for GI90: thp-1
[8] = Cytotoxicity against human MCF7 cells by MTT assay; assay type: toxicity, cell-based; conditions: for GI50: MCF7 cells; for GI90: mcf7
[9] = Cytotoxicity against human HCT116 cells by MTT assay; assay type: toxicity, cell-based, HCT-116; conditions: for GI50: HCT116 cells; for GI90: hct-116
[10] = Selectivity index, ratio of GI50 for human MCF7 cells to MIC90 for Mycobacterium tuberculosis H37Ra ATCC 25177 active stage; assay type: toxicity, cell-based; conditions: read-out: Selectivity Index
In short: (§2)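 Cytotoxicity was measured on human MCF-7, HCT116 and THP-1 cells by MTT assay, with paclitaxel as reference. GI50 is the concentration inhibiting 50% of cell growth. The selectivity index is GI50 for the given cell line divided by MIC90 for the given mycobacterial strain and stage.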

[11] = Selectivity index, ratio of GI50 for human MCF7 cells to MIC90 for Mycobacterium tuberculosis H37Ra ATCC 25177 dormant stage; assay type: toxicity, cell-based; conditions: read-out: Selectivity Index
In short: (§3)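 Cytotoxicity was measured on human MCF-7, HCT116 and THP-1 cells by MTT assay, with paclitaxel as reference. The selectivity index is GI50 for the given cell line divided by MIC90 for the given mycobacterial strain and stage.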

[12] = Selectivity index, ratio of GI50 for human MCF7 cells to MIC90 for Mycobacterium bovis BCG ATCC 35743 active stage; assay type: toxicity, cell-based; conditions: read-out: Selectivity Index; in short: as §2
[13] = Selectivity index, ratio of GI50 for human MCF7 cells to MIC90 for Mycobacterium bovis BCG ATCC 35743 dormant stage; assay type: toxicity, cell-based; conditions: read-out: Selectivity Index; in short: as §3
[14] = Selectivity index, ratio of GI50 for human HCT116 cells to MIC90 for Mycobacterium tuberculosis H37Ra ATCC 25177 active stage; assay type: toxicity, cell-based, HCT-116; conditions: read-out: Selectivity Index; in short: as §2
[15] = Selectivity index, ratio of GI50 for human HCT116 cells to MIC90 for Mycobacterium tuberculosis H37Ra ATCC 25177 dormant stage; assay type: toxicity, cell-based, HCT-116; conditions: read-out: Selectivity Index; in short: as §3
[16] = Selectivity index, ratio of GI50 for human HCT116 cells to MIC90 for Mycobacterium bovis BCG ATCC 35743 active stage; assay type: toxicity, cell-based, HCT-116; conditions: read-out: Selectivity Index; in short: as §2
[17] = Selectivity index, ratio of GI50 for human HCT116 cells to MIC90 for Mycobacterium bovis BCG ATCC 35743 dormant stage; assay type: toxicity, cell-based, HCT-116; conditions: read-out: Selectivity Index; in short: as §3
[18] = Selectivity index, ratio of GI50 for human THP1 cells to MIC90 for Mycobacterium tuberculosis H37Ra ATCC 25177 active stage; assay type: toxicity, cell-based, THP-1; conditions: read-out: Selectivity Index; in short: as §2
[19] = Selectivity index, ratio of GI50 for human THP1 cells to MIC90 for Mycobacterium tuberculosis H37Ra ATCC 25177 dormant stage; assay type: toxicity, cell-based, THP-1; conditions: read-out: Selectivity Index; in short: as §3
[20] = Selectivity index, ratio of GI50 for human THP1 cells to MIC90 for Mycobacterium bovis BCG ATCC 35743 active stage; assay type: toxicity, cell-based, THP-1; conditions: read-out: Selectivity Index; in short: as §2
[21] = Selectivity index, ratio of GI50 for human THP1 cells to MIC90 for Mycobacterium bovis BCG ATCC 35743 dormant stage; assay type: toxicity, cell-based, THP-1; conditions: read-out: Selectivity Index; in short: as §3
Escherichia coli [22] = assay: Growth inhibition of Escherichia coli at 30 ug/ml; assay type: functional; conditions: read-out: GI
Escherichia coli [23] = assay: Growth inhibition of Escherichia coli at 10 ug/ml; assay type: functional; conditions: read-out: GI
Escherichia coli [24] = assay: Growth inhibition of Escherichia coli at 3 ug/ml; assay type: functional; conditions: read-out: GI
In short: (§4)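 Screened against Gram-negative E. coli and P. aeruginosa and Gram-positive S. aureus and B. subtilis. Compound was tested at 3 µg/ml, and the read-out is percent growth inhibition.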

Pseudomonas aeruginosa [25] = assay: Growth inhibition of Pseudomonas aeruginosa at 30 ug/ml; assay type: functional; conditions: read-out: GI
Pseudomonas aeruginosa [26] = assay: Growth inhibition of Pseudomonas aeruginosa at 10 ug/ml; assay type: functional; conditions: read-out: GI
Pseudomonas aeruginosa [27] = assay: Growth inhibition of Pseudomonas aeruginosa at 3 ug/ml; assay type: functional; conditions: read-out: GI; in short: as §4
Staphylococcus aureus [28] = assay: Growth inhibition of Staphylococcus aureus at 30 ug/ml; assay type: functional; conditions: read-out: GI
Staphylococcus aureus [29] = assay: Growth inhibition of Staphylococcus aureus at 10 ug/ml; assay type: functional; conditions: read-out: GI
Staphylococcus aureus [30] = assay: Growth inhibition of Staphylococcus aureus at 3 ug/ml; assay type: functional; conditions: read-out: GI; in short: as §4
Bacillus subtilis [31] = assay: Growth inhibition of Bacillus subtilis at 30 ug/ml; assay type: functional; conditions: read-out: GI
Bacillus subtilis [32] = assay: Growth inhibition of Bacillus subtilis at 10 ug/ml; assay type: functional; conditions: read-out: GI
Bacillus subtilis [33] = assay: Growth inhibition of Bacillus subtilis at 3 ug/ml; assay type: functional; conditions: read-out: GI; in short: as §4

Row | Compound | MIC90 [1] [µg/mL] | MIC90 [2] [µg/mL] | IC50 [3] [µg/mL] | MIC90 [3] [µg/mL] | IC50 [4] [µg/mL] | MIC90 [4] [µg/mL] | IC50 [5] [µg/mL] | MIC90 [5] [µg/mL] | IC50 [6] [µg/mL] | MIC90 [6] [µg/mL] | GI50 [7] [µg/mL] | GI90 [7] [µg/mL] | GI50 [8] [µg/mL] | GI90 [8] [µg/mL] | GI50 [9] [µg/mL] | GI90 [9] [µg/mL] | selectivity ratio [10] | selectivity ratio [11] | selectivity ratio [12] | selectivity ratio [13] | further results
1 | C/C(=N\Nc1nc(-c2ccc(Br)cc2)cs1)c1sc(C)nc1C | 48.8 (≈ 120 µM) | 47.9 (≈ 118 µM) | 0.15 (≈ 0.368 µM) | 44.1 (≈ 108 µM) | 0.66 (≈ 1.62 µM) | 43.7 (≈ 107 µM) | 1.6 (≈ 3.93 µM) | 11.4 (≈ 28 µM) | 2.51 (≈ 6.16 µM) | 10.6 (≈ 26 µM) | > 100 | > 100 | > 100 | > 100 | > 100 | > 100 | 2 | 2 | 9 | 9 | selectivity ratio [14]: 2; selectivity ratio [15]: 2; selectivity ratio [16]: 9; selectivity ratio [17]: 9; selectivity ratio [18]: 2; selectivity ratio [19]: 2; selectivity ratio [20]: 9; selectivity ratio [21]: 9; inhibition of growth at 30 µg/mL (Escherichia coli [22]): 82%; inhibition of growth at 10 µg/mL (Escherichia coli [23]): 70.7%; inhibition of growth at 3 µg/mL (Escherichia coli [24]): 35.8%; inhibition of growth at 30 µg/mL (Pseudomonas aeruginosa [25]): 82.1%; inhibition of growth at 10 µg/mL (Pseudomonas aeruginosa [26]): 69.5%; inhibition of growth at 3 µg/mL (Pseudomonas aeruginosa [27]): 30.5%; inhibition of growth at 30 µg/mL (Staphylococcus aureus [28]): 81%; inhibition of growth at 10 µg/mL (Staphylococcus aureus [29]): 68.8%; inhibition of growth at 3 µg/mL (Staphylococcus aureus [30]): 31.2%; inhibition of growth at 30 µg/mL (Bacillus subtilis [31]): 79.5%; inhibition of growth at 10 µg/mL (Bacillus subtilis [32]): 66.4%; inhibition of growth at 3 µg/mL (Bacillus subtilis [33]): 25.9%
2 | C/C(=N\Nc1nc(-c2ccc(Cl)cc2)cs1)c1sc(C)nc1C | > 100 | > 100 | 11.9 (≈ 32.8 µM) | > 100 | 9.02 (≈ 24.9 µM) | > 100 | 1.95 (≈ 5.37 µM) | 16.1 (≈ 44.2 µM) | 3.06 (≈ 8.43 µM) | 17 (≈ 46.7 µM) | > 100 | > 100 | > 100 | > 100 | > 100 | > 100 | 3 | 1 | 6 | 6 | selectivity ratio [14]: 3; selectivity ratio [15]: 1; selectivity ratio [16]: 6; selectivity ratio [17]: 6; selectivity ratio [18]: 3; selectivity ratio [19]: 1; selectivity ratio [20]: 6; selectivity ratio [21]: 6; inhibition of growth at 30 µg/mL (Escherichia coli [22]): 68.4%; inhibition of growth at 10 µg/mL (Escherichia coli [23]): 63.9%; inhibition of growth at 3 µg/mL (Escherichia coli [24]): 54%; inhibition of growth at 30 µg/mL (Pseudomonas aeruginosa [25]): 66.9%; inhibition of growth at 10 µg/mL (Pseudomonas aeruginosa [26]): 61.6%; inhibition of growth at 3 µg/mL (Pseudomonas aeruginosa [27]): 50.9%; inhibition of growth at 30 µg/mL (Staphylococcus aureus [28]): 66.3%; inhibition of growth at 10 µg/mL (Staphylococcus aureus [29]): 61.7%; inhibition of growth at 3 µg/mL (Staphylococcus aureus [30]): 50.9%; inhibition of growth at 30 µg/mL (Bacillus subtilis [31]): 63.8%; inhibition of growth at 10 µg/mL (Bacillus subtilis [32]): 58.9%; inhibition of growth at 3 µg/mL (Bacillus subtilis [33]): 47.1%
